From PubChem BioAssay
Active and inactive are the calls of the source.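 Rule for the calls, unless noted: active = fluorescence slope higher than the sample average by over 3 SD (cut at about -0.22 in these data, passing the limit was not always enough); inactive = the rest.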

Experiments:
[1] = inhibitors of TNFa-induced NFkB p65 translocation, primary screen, imaging, HUVEC, MLSMR starter and 10KST1 sets (AID 438;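 active = inhibition above 20% together with a positive visual image hit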;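 note: compound added about 3h40 before a 20 min TNFalpha stimulation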;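 for inhibition: signal is the nuclear over cytoplasmic p65 intensity ratio per well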); conditions: HUVEC TNFa-induced p65 nuclear translocation; cell count: measured here: nuclei count (cytotoxicity indicator), at 2.08 µM; inhibition: at 2 µM, stronger effect = higher value, 0% TNFa-plus-vehicle, 100% no-TNFa wells
[2] = endothelial E-selectin expression blockers – imaging, HUVEC, immunofluorescence, MLSMR starter and 10KST1 sets, primary screen (AID 487;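 active = visually confirmed hit in the image check and inhibition above 20%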;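 for inhibition: signal is fraction of cell area covered by stained E-selectin grains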;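 for nuclei count: 100% = median nuclei count of all wells on the same plate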); conditions: HUVEC TNFalpha-induced E-selectin immunofluorescence imaging, at 2 µM; inhibition: stronger effect = higher value; nuclei count: measured here: cell number, toxicity
[3] = Primary imaging screen for DUSP6 inhibitors that restore phospho-Erk in transfected HeLa cells, chemical complementation (AID 609;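 active = compounds giving at least 50% inhibition in the cell-based MKP-3 phosphatase rescue imaging test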;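 for inhibition: phospho-Erk level distribution per well compared with pooled transfected vehicle control wells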); conditions: HeLa MKP-3 transfected, phospho-Erk imaging KS statistic, at 10 µM, cells stimulated with TPA for 15 min
[4] = target: Dual specificity protein phosphatase 6 (Homo sapiens) (UniProt Q16828); assay: as above; conditions: HeLa MKP-3 transfected, phospho-Erk imaging KS statistic; at 10 µM; stronger effect = higher value; cells stimulated with TPA for 15 min
Dual specificity protein phosphatase 6 (Homo sapiens), sequence (Q16828 whole entry, looked up): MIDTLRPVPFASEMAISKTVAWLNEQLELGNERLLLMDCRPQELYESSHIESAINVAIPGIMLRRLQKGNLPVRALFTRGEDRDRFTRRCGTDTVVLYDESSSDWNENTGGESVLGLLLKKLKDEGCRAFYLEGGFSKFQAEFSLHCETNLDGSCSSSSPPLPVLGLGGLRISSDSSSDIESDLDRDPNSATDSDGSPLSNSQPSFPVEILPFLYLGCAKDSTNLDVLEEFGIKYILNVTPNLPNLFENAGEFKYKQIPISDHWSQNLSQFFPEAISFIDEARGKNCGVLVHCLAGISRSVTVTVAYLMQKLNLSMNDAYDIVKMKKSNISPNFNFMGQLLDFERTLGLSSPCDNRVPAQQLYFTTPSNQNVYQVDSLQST

[5] = target: Voltage-gated potassium channel subunit beta-2 (Rattus norvegicus) (UniProt P62483); assay: inhibitors of rat Kvbeta2 reductase activity – biochemical, NADPH fluorescence, primary screen (AID 622); conditions: recombinant KvBeta, 4-cyanobenzaldehyde reduction, at 10 µM, stronger effect = higher value;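 note: slope of raw intensity against log time taken from 70 to 1610 s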
Voltage-gated potassium channel subunit beta-2 (Rattus norvegicus), sequence (P62483 whole entry, looked up): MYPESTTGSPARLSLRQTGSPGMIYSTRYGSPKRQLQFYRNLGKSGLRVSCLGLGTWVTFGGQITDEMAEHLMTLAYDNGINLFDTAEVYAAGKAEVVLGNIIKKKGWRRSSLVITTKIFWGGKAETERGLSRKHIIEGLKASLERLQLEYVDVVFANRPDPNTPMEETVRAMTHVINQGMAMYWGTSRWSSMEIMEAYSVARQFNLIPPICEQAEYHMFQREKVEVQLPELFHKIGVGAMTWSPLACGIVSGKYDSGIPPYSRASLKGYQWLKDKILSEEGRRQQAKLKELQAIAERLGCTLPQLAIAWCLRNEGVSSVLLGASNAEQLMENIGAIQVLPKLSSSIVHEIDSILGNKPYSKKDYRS

[6] = target: Voltage-gated potassium channel subunit beta-2 (Rattus norvegicus) (UniProt P62483); assay: enhancers of rat Kvbeta2 NADPH turnover – biochemical, NADPH fluorescence, primary screen (AID 623;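 active = NADPH fluorescence slope more negative than the mean of all samples by about 3 SD, 99.7% confidence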;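 note: fluorescence intensity change per second fitted from 20 to 320 s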); conditions: Recombinant KvBeta, NADPH fluorescence decrease slope, 10 min; at 10 µM; stronger effect = lower value
[7] = target: Alpha-2C adrenergic receptor (Homo sapiens) (UniProt P18825); assay: compounds altering alpha2C-coupled GIRK flux – cell-based, HEK293 alpha2C/GIRK1/2, thallium flux, primary screen (AID 624;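 active = fluorescence slope after compound addition differing from the mean of all screened samples at 99.7% confidence, in either direction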;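 note: slope of fluorescence ratio to pre-addition baseline per second over 15 to 24 s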); conditions: thallium flux BTC fluorescence, at 10 µM, actives lie on both sides
Alpha-2C adrenergic receptor (Homo sapiens), sequence (P18825 whole entry, looked up): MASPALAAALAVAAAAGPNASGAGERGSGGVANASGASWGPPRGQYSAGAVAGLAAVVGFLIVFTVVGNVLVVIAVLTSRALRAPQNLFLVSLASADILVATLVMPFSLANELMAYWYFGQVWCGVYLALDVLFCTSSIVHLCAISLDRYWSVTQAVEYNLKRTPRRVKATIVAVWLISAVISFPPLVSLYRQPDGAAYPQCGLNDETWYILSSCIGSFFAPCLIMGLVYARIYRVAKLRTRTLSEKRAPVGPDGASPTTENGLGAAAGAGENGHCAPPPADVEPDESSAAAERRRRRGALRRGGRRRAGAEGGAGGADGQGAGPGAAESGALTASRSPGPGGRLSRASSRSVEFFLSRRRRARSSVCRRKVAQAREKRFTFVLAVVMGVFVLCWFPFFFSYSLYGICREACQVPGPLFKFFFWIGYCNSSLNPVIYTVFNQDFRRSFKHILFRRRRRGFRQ

[8] = inhibitors of larval lipid processing in zebrafish, primary screen, whole organism, PED6 fluorescence, gall bladder and intestine (AID 686;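 active = a full or partial loss of lipid-probe fluorescence in the fish gall bladder, intestine or both, judged by eye; inactive = no fluorescence loss, or compound toxic to the fish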;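 note: larvae 5 to 7 days old with five fish per well; signal comes from phospholipase A2 cleavage of quenched PED6 carried via bile; overnight exposure to compound and PED6 before scoring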); conditions: Zebrafish larvae PED6 lipid processing, fluorescence scoring; screened at 20 µM (by protocol)
How it was run: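 System: live zebrafish larvae aged 5-7 days, whole organism; measure: graded gall bladder and intestinal fluorescence inhibition per well; incubation: overnight exposure; reagent: ingested quenched lipid PED6 at 100 nM; signal: By-eye fluorescence microscopy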

[9] = loss of swimming-algae plug formation – whole organism, Chlamydomonas reinhardtii, WT vs cilia-less mutant, absorbance, 96-well, primary screen (AID 463189;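 active = inhibition at or above 50% relative to wild type and mutant plate controls; inactive = inhibition below 50%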;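 note: 0% = wild type cc124 cells in DMSO and 100% = ciliumless bld1 mutant cells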); conditions: Chlamydomonas reinhardtii gravitaxis, OD600 absorbance, 2 days; at 10 µM; stronger effect = higher value
[10] = measured here: cell density z-score
[11] = measured here: nuclear c-Myc green intensity z-score
[12] = measured here: nuclear pErk red intensity z-score, stronger effect = higher value

Structure (SMILES) | cell count [1] | inhibition [1] | inhibition [2] | nuclei count [2] [%] | z-score [3, 10] | z-score [3, 11] | z-score [3, 12] | inhibition [4] | fluorescence slope [5] | NADPH fluorescence slope [6] | slope [7] | outcome [8] | inhibition [9]
COc1cc(C2C3C(=O)N(c4ccccc4)C(=O)C3ON2c2ccccc2)ccc1O (configuration not stated) | 322 | -4.2% (inactive) | -22.7% (inactive) | 171 | 0.353 | -0.666 | -0.00927 | 5.42% (inactive) | -0.418 (inactive) | -0.000156 (inactive) | 0.00862 (inactive) | inactive | -1.03% (inactive)
N#Cc1nc(-c2ccc(Cl)cc2)oc1N1CCCCC1 | 424 | -5.8% (inactive) | -41.2% (inactive) | 138 | -0.0904 | -0.228 | 0.966 | 9.61% (inactive) | -0.394 (inactive) | -1.7e-05 (inactive) | 0.00666 (inactive) | inactive | 20% (inactive)
CCc1c(C)c(C#N)c2nc3ccccc3n2c1-n1nc(C)cc1C | 609 | -2.3% (inactive) | -51.2% (inactive) | 140 | -0.4 | 1.4 | -0.335 | 7.93% (inactive) | -0.352 (inactive) | -7.9e-05 (inactive) | 0.00552 (inactive) | inactive | -13.6% (inactive)
CCOC(=O)COn1c(=O)c(-c2ccco2)[n+]([O-])c2ccccc21 | 534 | 1.6% (inactive) | 3.6% (inactive) | 130 | 2.03 | 1.19 | -0.23 | 8.76% (inactive) | -0.283 (inactive) | -1.2e-05 (inactive) | 0.00422 (inactive) | inactive | 34.2% (inactive)
CCCCOc1cccc(-c2nnc(N)s2)c1 | 629 | -13.6% (inactive) | 29.1% (inactive) | 161 | -0.391 | 0.503 | -0.82 | -13.3% (inactive) | -0.395 (inactive) | -4.2e-05 (inactive) | 0.00766 (inactive) | inactive | -2.21% (inactive)
CCOC(=O)C(CC(=O)O)N1CCCCC1 (configuration not stated) | 485 | -6.2% (inactive) | -40.2% (inactive) | 89.2 | -1.03 | 1.55 | -0.781 | 3.5% (inactive) | -0.367 (inactive) | 4.4e-05 (inactive) | 0.00418 (inactive) | inactive | -13.4% (inactive)
C=CCNc1sc(C(=O)C2CC2)c(N)c1C#N | 669 | -24.9% (inactive) | -70.3% (inactive) | 173 | 0.613 | -1.22 | 0.948 | 19.4% (inactive) | -0.366 (inactive) | -3.3e-05 (inactive) | 0.00551 (inactive) | inactive | -5.34% (inactive)
CC1(C)CC(=O)C(C=NCC(O)c2ccccc2)=C(O)C1 (configuration not stated) | 461 | -12.7% (inactive) | -181% (inactive) | 204 | -1.15 | 1.23 | 0.572 | 4.37% (inactive) | -0.354 (inactive) | -1.9e-05 (inactive) | 0.00522 (inactive) | inactive | 14.3% (inactive)
CN1CCc2nc(SCC(=O)Nc3ccc(Cl)cc3)c(C#N)cc2C1 | 378 | -14.3% (inactive) | -155% (inactive) | 162 | 1.95 | -0.641 | -1.16 | 12.3% (inactive) | -0.422 (inactive) | -0.000135 (inactive) | 0.0059 (inactive) | inactive | 0.323% (inactive)
CCOC(=O)c1c(C)cccc1OCC(N)=O | 638 | -2.3% (inactive) | 13.5% (inactive) | 175 | -0.228 | -0.623 | 1.22 | -0.159% (inactive) | -0.487 (inactive) | -0.000164 (inactive) | 0.0049 (inactive) | inactive | -5.84% (inactive)
Brc1ccc(-c2cnc3n2CCCC3)cc1 | 363 | -4.2% (inactive) | -15.9% (inactive) | 108 | 0.187 | 2.77 | -1.27 | 5.65% (inactive) | -0.46 (inactive) | -0.000301 (inactive) | 0.00468 (inactive) | inactive | 142% (active)
CC(C)CC(=O)Nc1ncnc2c1C(=O)CC(C)(C)C2 | 635 | -9.9% (inactive) | 35.4% (inactive) | 167 | 0.463 | -0.408 | 0.517 | 1.12% (inactive) | -0.413 (inactive) | -5.4e-05 (inactive) | 0.00518 (inactive) | inactive | -3.52% (inactive)
CN=C1c2c(-c3ccccc3)c3cc(OC)ccc3n2CCN1C | 531 | -21.3% (inactive) | -137% (inactive) | 145 | 0.562 | 0.295 | -0.655 | -2.47% (inactive) | -0.118 (active) | -9.2e-06 (inactive) | 0.00488 (inactive) | inactive | 2.56% (inactive)
COc1ccc(OC)c(NC(=O)CSc2nnc(-c3ccco3)n2-c2ccc(C(=O)O)cc2)c1 | 494 | -27.8% (inactive) | -97.7% (inactive) | 158 | 0.414 | -0.401 | -0.476 | 11.9% (inactive) | -0.505 (inactive) | -3.4e-05 (inactive) | 0.00721 (inactive) | inactive | 2.3% (inactive)
